Data from ChEMBL document CHEMBL4325910, “Design and synthesis of rosiglitazone-ferulic acid-nitric oxide donor trihybrids for improving glucose tolerance” (Eur J Med Chem, 2019).
Calls of active or inactive are those of the source. No cut-off for these calls is given here.

Assays:
Platelet [1] = experiment: Antiplatelet activity in platelet rich plasma (unknown origin) assessed as inhibition of arachidonic acid-induced platelet aggregation at 1 mM relative to control; assay type: functional
[2] = Toxicity in spontaneous db/db BKS.Cg-Dock7m +/+ Leprdb/J mouse assessed as reduction in serum hematocrit value at 27 umol/kg, po administered as daily dose via gavage treated for 18 days; assay type: organism-based; conditions: in vivo, 432 h
Mus musculus [3] = experiment: Antidiabetic activity in spontaneous db/db BKS.Cg-Dock7m +/+ Leprdb/J mouse assessed as decrease in blood glucose AUC at 10 mg/kg, po administered as daily dose via gavage for 18 days measured on day 12 up to 120 mins post glucose challenge by oral glucose tolerance test; assay type: functional, organism-based
Procedure, shortened: (§1)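 Male db/db mice (BKS.Cg-Dock7m +/+ Leprdb/J), 6 weeks old on purchase, randomized, n=8 per group. Dosed by gavage in 0.5% CMC-Na daily for 18 consecutive days. Vehicle-dosed db/db and C57BL/6 mice served as model and control. Fasting glucose was read by glucometer every three days. On day 12, after an overnight fast, 2 g/kg glucose was given orally. Blood glucose was read at 0–120 min and AUC calculated. Mean ± SEM.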

3T3-L1 [4] = experiment: Inhibition of MDA level in TNF-alpha-induced insulin resistant mouse 3T3L1 cells 10 uM after 48 hrs; assay type: functional, cell-based
Procedure, shortened: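 3T3-L1 preadipocytes were differentiated, and mature adipocytes made insulin resistant with TNF-α (4 ng/mL) daily for 4 days. Cells were then treated in triplicate for 48 h, with or without 20 μM C-PTIO. Lysate GSH, SOD and MDA were measured with kits. Three experiments, mean ± SD.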

Platelet [5] = experiment: Antiplatelet activity in platelet rich plasma (unknown origin) assessed as inhibition of arachidonic acid-induced platelet aggregation at 16 mM relative to control; assay type: functional
Platelet [6] = experiment: Antiplatelet activity in platelet rich plasma (unknown origin) assessed as inhibition of arachidonic acid-induced platelet aggregation at 2 mM relative to control; assay type: functional
[7] = Toxicity in ICR mouse assessed mouse mortality at 5000 mg/kg, po administered as single dose via gavage treated on day 1 and measured daily up to 14 days; assay type: organism-based; conditions: in vivo, 336 h
Procedure, shortened: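 Mice of both sexes, 7 weeks old, were randomized and given one oral gavage dose on day 1. Dose levels were 500, 1000, 2000, 3000, 4000 or 5000 mg/kg, or 2000, 4000 and 5000 mg/kg, with n = 10 per group. Behaviour, health and mortality were checked daily for 14 days, and total deaths were counted on day 14. LD50 was calculated with 95% confidence limits.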

Mus musculus [8] = experiment: Antidiabetic activity in spontaneous db/db BKS.Cg-Dock7m +/+ Leprdb/J mouse assessed as decrease in fasting blood glucose level at 10 mg/kg, po administered as daily dose via gavage for 18 days measured on day 9 post last dose by glucometric analysis; assay type: functional, organism-based; procedure, shortened: as §1
[9] = Metabolic stability in human liver microsomes after 6 hrs in presence of NADPH by HPLC analysis; assay type: ADME, Microsome; conditions: read-out: Stability
Procedure, shortened: (§2)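 Compound (100 mM DMSO stock) was added in triplicate to 0.1 M phosphate buffer pH 7.4 with 3.3 mM MgCl2 and human liver microsomes, then preincubated 5 min at 37 °C. NADPH (1.3 mM stock) was added and incubation continued 0, 0.5, 1, 2 or 6 h. Acetonitrile quench, then HPLC at 254 nm.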

3T3-L1 [10] = experiment: Inhibition of MDA level in TNF-alpha-induced insulin resistant mouse 3T3L1 cells at 3 to 10 uM after 48 hrs; assay type: functional, cell-based
[11] = Metabolic stability in simulated gastric fluid at pH 1.5 measured after 24 hrs by HPLC analysis; assay type: ADME; conditions: read-out: Stability
Procedure, shortened: (§3)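 Gastric fluid was 1% pepsin in water, pH 1.5. Intestinal fluid was 1% trypsin with 0.68% KH2PO4, pH 6.8. Compound (100 mM DMSO stock) was diluted 1:1000 into each, in triplicate. Incubation was at 37 °C for 0, 2, 4, 6, 16 or 24 h. Acetonitrile (3 volumes) stopped it, then HPLC at 254 nm.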

Platelet [12] = experiment: Antiplatelet activity in platelet rich plasma (unknown origin) assessed as inhibition of ADP-induced platelet aggregation at 0.8 mM relative to control; assay type: functional
Mus musculus [13] = experiment: Antidiabetic activity in spontaneous db/db BKS.Cg-Dock7m +/+ Leprdb/J mouse assessed as decrease in fasting blood glucose level at 10 to 20 mg/kg, po administered as daily dose via gavage for 18 days measured on day 9 post last dose by glucometric analysis; assay type: functional, organism-based; procedure, shortened: as §1
Platelet [14] = experiment: Antiplatelet activity in platelet rich plasma (unknown origin) assessed as inhibition of arachidonic acid-induced platelet aggregation at 0.05 mM relative to control; assay type: functional
[15] = Toxicity in spontaneous db/db BKS.Cg-Dock7m +/+ Leprdb/J mouse assessed as reduction in serum hematocrit value at 13.5 to 27 umol/kg, po administered as daily dose via gavage treated for 18 days; assay type: organism-based; conditions: in vivo, 432 h
[16] = Metabolic stability in human liver microsomes after 0.5 hrs in presence of NADPH by HPLC analysis; assay type: ADME, Microsome; conditions: read-out: Stability; procedure, shortened: as §2
[17] = Metabolic stability in simulated intestinal fluid at pH 6.8 measured after 4 hrs by HPLC analysis; assay type: ADME; conditions: read-out: Stability; procedure, shortened: as §3
Mus musculus [18] = experiment: Cardioprotective activity in db/db BKS.Cg-Dock7m +/+ Leprdb/J mouse assessed as decrease in serum cTnI level administered po as daily dose via gavage for 18 days by ELISA; assay type: functional, organism-based
Procedure, shortened: (§4)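 db/db mice were gavaged daily for 18 days in 0.5% CMC-Na, with vehicle-treated model and C57BL/6 control groups. Tail vein blood was collected and serum TNF-α and cTnI measured by commercial ELISA kits. Six individual experiments, mean ± SD, one-way ANOVA.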

[19] = Drug metabolism in Sprague-Dawley rat plasma after 0.5 hrs by HPLC analysis; assay type: ADME, cell-free; conditions: read-out: Drug metabolism
Procedure, shortened: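 100 mM DMSO stock was diluted 1:1000 into SD rat plasma, in triplicate. Incubated with shaking at 37 °C for 0–24 h, then stopped with three volumes of acetonitrile and centrifuged.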

3T3-L1 [20] = experiment: Inhibition of ROS production in TNF-alpha-induced insulin resistant mouse 3T3L1 cells at 3 to 10 uM after 48 hrs in presence of nitric oxide scavenger C-PTIO by DCFH-DA dye-based fluorescence assay; assay type: functional, cell-based
Mus musculus [21] = experiment: Cardioprotective activity in db/db BKS.Cg-Dock7m +/+ Leprdb/J mouse assessed as decrease in serum TNF-alpha level at 27 umol/kg, po administered as daily dose via gavage treated for 18 days by ELISA; assay type: functional, organism-based; procedure, shortened: as §4
3T3-L1 [22] = experiment: Induction of nitric oxide production in TNF-alpha-induced insulin resistant mouse 3T3L1 cells at 3 to 10 uM after 0.5 to 6 hrs in presence of nitric oxide scavenger C-PTIO by DAF-FM-2DA dye-based fluorescence assay; assay type: functional, cell-based
Procedure, shortened: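 Insulin-resistant 3T3-L1 adipocytes (TNF-α 4 ng/mL, 4 days) were treated for varying times, with or without 20 μM C-PTIO. Vehicle was DMSO 0.1% or NaOH 10 μM. Cells were washed in KRP, loaded with 10 μM DAF-FM-2DA in pH 7.4 PBS at 37 °C for 30 min, and read at Ex/Em 485/515 nm. Three experiments.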

[23] = Metabolic stability in simulated intestinal fluid at pH 6.8 measured after 6 hrs by HPLC analysis; assay type: ADME; conditions: read-out: Stability; procedure, shortened: as §3
[24] = Metabolic stability in human liver microsomes measured immediately after compound addition in presence of NADPH by HPLC analysis; assay type: ADME, Microsome; conditions: read-out: Stability; procedure, shortened: as §2

With `CN(CCOc1ccc(CC2SC(=O)NC2=O)cc1)c1ccccn1` (centres undefined) [ROSIGLITAZONE] the inhibition at 1000 µM (Platelet [1]) was 14.8%, the Activity [2] was “Toxic” and the Activity (Mus musculus [3]) was “Active”. The inhibition (3T3-L1 [4]) was “Active”, the inhibition at 16000 µM (Platelet [5]) was 67.2% and the inhibition at 2000 µM (Platelet [6]) was 28%. For the same compound, the Activity [7] was “Toxic” and the Activity (Mus musculus [8]) was “Active”.
In the case of `CCN(CC)/[N+]([O-])=N/OCOC(=O)/C=C/c1ccc(OC(=O)OCN2C(=O)SC(Cc3ccc(OCCN(C)c4ccccn4)cc3)C2=O)c(OC)c1` (centres undefined), the remaining at 6 h [9] is reported as 82%, the inhibition (3T3-L1 [10]) is reported as “Active” and the remaining at 24 h [11] is reported as 82.6%. For the same compound, the inhibition at 800 µM (Platelet [12]) was 26.2%, the Activity (Mus musculus [13]) was “Active” and the inhibition at 50 µM (Platelet [14]) was 9.2%. For the same compound, the Activity [15] was “Non-Toxic”, the remaining at 0.5 h [16] was 94.3% and the remaining at 4 h [17] was 96.9%. For the same compound, the Activity (Mus musculus [18]) was “Dose-dependent effect”, the metabolised at 0.5 h [19] was 23% and the inhibition (3T3-L1 [20]) was “inactive”. The Activity (Mus musculus [21]) was “Active”, the Activity (3T3-L1 [22]) was “inactive” and the remaining at 6 h [23] was 87.6%. For the same compound, the remaining at 0 h [24] was 100%.
